Reference: ChEMBL document CHEMBL1127444, “Aza-tricyclic substance P antagonists” (J Med Chem, 1994)

What was measured:
Substance-P receptor = Substance-P receptor (Homo sapiens, UniProt P25103); assay: Tested in vitro for the binding affinity towards NK1 receptor in human IM-9 cells using [125I]-labeled bolton-hunter substance P as ligand; assay type: cell-based
How it was run: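 IC50 from six-point concentration–response curves, each concentration in duplicate. Mean ± SEM of three separate experiments.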

Cavia porcellus = species on record: Cavia porcellus; assay: Inhibition of capsaicin-induced plasma extravasation in guinea pig ureter; assay type: functional
How it was run: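 Male Hartley guinea pigs (300–400 g), fasted overnight, anaesthetised with pentobarbital 25 mg/kg. Compound given po 1 h before capsaicin, at four doses. Evans Blue 30 mg/kg iv, then 5 min later 30 μM capsaicin in 0.1% BSA Krebs bicarbonate, 10 mL per animal. Killed 10 min later. Ureter extracted in formamide at 60 °C for 24 h and OD read at 600 nm. ED50 with 95% confidence limits.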

Sequence of Substance-P receptor (P25103 whole entry): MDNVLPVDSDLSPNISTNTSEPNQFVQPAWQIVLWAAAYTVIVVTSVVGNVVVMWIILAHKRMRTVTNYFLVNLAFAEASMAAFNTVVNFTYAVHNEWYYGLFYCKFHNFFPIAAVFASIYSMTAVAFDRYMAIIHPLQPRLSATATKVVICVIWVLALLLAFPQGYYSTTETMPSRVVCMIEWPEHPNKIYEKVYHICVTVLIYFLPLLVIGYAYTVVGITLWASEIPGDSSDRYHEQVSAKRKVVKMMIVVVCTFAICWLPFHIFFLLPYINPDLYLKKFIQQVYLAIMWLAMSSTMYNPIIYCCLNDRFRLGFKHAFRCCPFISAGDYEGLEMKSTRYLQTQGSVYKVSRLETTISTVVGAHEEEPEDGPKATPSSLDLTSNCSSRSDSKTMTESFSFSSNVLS

Structure (SMILES): Clc1ccccc1CN[C@H]1C2C3CCCC2CN(C3)[C@H]1C(c1ccccc1)c1ccccc1
- IC50 (Substance-P receptor): 39 nM

Structure (SMILES): c1ccc(CNC2C3CC4CCC(C3)N4[C@H]2C(c2ccccc2)c2ccccc2)cc1 (stereo not given in full)
- IC50 (Substance-P receptor): 68 nM

Structure (SMILES): c1ccc(CN[C@H]2C3C4CCCC3CN(C4)[C@H]2C(c2ccccc2)c2ccccc2)cc1
- IC50 (Substance-P receptor): 230 nM

Structure (SMILES): COc1ccccc1CNC1C2CC3CCOC(C2)N3[C@H]1C(c1ccccc1)c1ccccc1 (stereo not given in full)
- IC50 (Substance-P receptor): 7.2 nM

Structure (SMILES): COc1ccccc1CN[C@H]1C2C3CCCC2CN(C3)[C@H]1C(c1ccccc1)c1ccccc1
- ED50 (Cavia porcellus): 4.43 mg/kg

Structure (SMILES): Clc1ccccc1CNC1C2CC3CCC(C2)N3[C@H]1C(c1ccccc1)c1ccccc1 (stereo not given in full)
- IC50 (Substance-P receptor): 7.1 nM

Structure (SMILES): FC(F)(F)c1ccccc1CNC1C2CC3CCCC(C2)N3[C@H]1C(c1ccccc1)c1ccccc1 (stereo not given in full)
- IC50 (Substance-P receptor): 4400 nM

Structure (SMILES): COc1ccccc1CNC1C2CC3CCC(C2)N3[C@H]1C(c1ccccc1)c1ccccc1 (stereo not given in full)
- ED50 (Cavia porcellus): 4.13 mg/kg
- IC50 (Substance-P receptor): 0.92 nM

Structure (SMILES): c1ccc(CNC2C3CC4CCCC(C3)N4[C@H]2C(c2ccccc2)c2ccccc2)cc1 (stereo not given in full)
- IC50 (Substance-P receptor): 170 nM

Structure (SMILES): Clc1ccccc1CNC1C2CC3CCCC(C2)N3[C@H]1C(c1ccccc1)c1ccccc1 (stereo not given in full)
- IC50 (Substance-P receptor): 58 nM

Structure (SMILES): COc1ccccc1CNC1C2C3CCC2CN(C3)[C@H]1C(c1ccccc1)c1ccccc1 (stereo not given in full)
- ED50 (Cavia porcellus): 2.61 mg/kg
- IC50 (Substance-P receptor): 2.4 nM

Structure (SMILES): COc1ccccc1CNC1C2CC3CCCC2CN3[C@H]1C(c1ccccc1)c1ccccc1 (stereo not given in full)
- IC50 (Substance-P receptor): 1.9 nM

Structure (SMILES): COc1ccccc1CN[C@H]1C2CCN(CC2)[C@H]1C(c1ccccc1)c1ccccc1 [CP-96345]
- ED50 (Cavia porcellus): 2.83 mg/kg
